Laboratory results taken from ChEMBL document CHEMBL5257040, “Discovery of VU2957 (Valiglurax): An mGlu4 Positive Allosteric Modulator Evaluated as a Preclinical Candidate for the Treatment of Parkinson's Disease” (ACS Med Chem Lett, 2019).

Legend:
[1] = molecular target: Cav1.2 (Homo sapiens, UniProt Q13936); experiment: Inhibition of Cav1.2 (unknown origin) at 10 uM; format: toxicity
Procedure, shortened: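 Cardiac ion channel electrophysiology (functional EP) panel, with percent inhibition measured at 10 μM.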

[2] = Volume of distribution at steady state in Sprague-Dawley rat at 0.2 mg/kg, iv and measured upto 24 hrs by LC-MS/MS analysis; format: ADME, organism-based; conditions: in vivo, read-out: Vdss
Procedure, shortened: (§1)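 Single-dose iv and oral PK in separate arms: mouse 1 mg/kg iv / 3 mg/kg po, SD rat 0.2/3, beagle 0.5/3, cynomolgus 0.2/3 mg/kg. Plasma parameters (Vss, Tmax, F) are means of two to three animals per species.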

[3] = Elimination half life in Beagle dog at 0.5 mg/kg, iv and measured upto 24 hrs by LC-MS/MS analysis; format: ADME, organism-based, Canis lupus familiaris; conditions: in vivo, read-out: beta t1/2 (converted)
Procedure, shortened: (§2)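 Single intravenous doses: mouse 1 mg/kg, SD rat 0.2 mg/kg, beagle dog 0.5 mg/kg, cynomolgus monkey 0.2 mg/kg. Plasma clearance, Vss and elimination half-life came from the plasma profiles. Values are means of two to three animals.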

[4] = molecular target: Cytochrome P450 2D6 (Homo sapiens, UniProt P10635); experiment: Inhibition of CYP2D6 in human liver microsomes using […] as substrate preincubated for 15 mins followed by NADPH addition and measured after 8 mins by LC/MS/MS analysis; format: ADME, Microsome
[5] = Cmax in Beagle dog at 3 mg/kg, po and measured upto 24 hrs by LC-MS/MS analysis; format: ADME, organism-based, Canis lupus familiaris; parameters: dose 3 mg/kg, time < 24 hrs, route po; conditions: in vivo
Procedure, shortened: (§3)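 Single oral 3 mg/kg dose in mouse, SD rat, beagle and cyno. Cmax is the peak total plasma concentration. Values are means of two to three animals.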

[6] = molecular target: Aryl hydrocarbon receptor (Rattus norvegicus, UniProt P41738); experiment: Activation of rat AhR
[7] = molecular target: Cytochrome P450 3A4 (Homo sapiens, UniProt P08684); experiment: Inhibition of CYP3A4 in human liver microsomes using midazolam as substrate preincubated for 15 mins followed by NADPH addition and measured after 8 mins by LC/MS/MS analysis; format: ADME, Microsome
[8] = Oral bioavailability in Beagle dog at 3 mg/kg and measured upto 24 hrs by LC-MS/MS analysis; format: ADME, organism-based, Canis lupus familiaris; conditions: in vivo; procedure, shortened: as §1
[9] = Volume of distribution at steady state in Cynomolgus monkey at 0.2 mg/kg, iv and measured upto 24 hrs by LC-MS/MS analysis; format: ADME, organism-based, Macaca fascicularis; conditions: in vivo, read-out: Vdss; procedure, shortened: as §1
[10] = AUC (0 to infinity) in Beagle dog at 3 mg/kg, po and measured upto 24 hrs by LC-MS/MS analysis; format: ADME, organism-based, Canis lupus familiaris; parameters: time < 24 hrs, dose 3 mg/kg, route po; conditions: in vivo
Procedure, shortened: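 Single oral 3 mg/kg dose in mouse, SD rat, beagle dog and cynomolgus monkey. Total plasma exposure after the oral dose gave Cmax, Tmax, AUC0-inf and F. Values are means of two to three animals.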

[11] = molecular target: Nuclear receptor subfamily 1 group I member 2 (Homo sapiens, UniProt O75469); experiment: Activation of human PXR
[12] = molecular target: Cytochrome P450 2C9 (Homo sapiens, UniProt P11712); experiment: Inhibition of CYP2C9 in human liver microsomes using […] as substrate preincubated for 15 mins followed by NADPH addition and measured after 8 mins by LC/MS/MS analysis; format: ADME, Microsome
[13] = Cmax in Sprague-Dawley rat at 10 mg/kg, po administered as spray-dried dispersion formulation and measured after 24 hrs by LC-MS/MS analysis; format: ADME, organism-based; parameters: dose 10 mg/kg, time 24 hrs, route po; conditions: in vivo
Procedure, shortened: (§4)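 Rats were dosed orally at 3, 10 and 30 mg/kg with a spray-dried dispersion of the free base and HPMCP-HP55 polymer (25%/75%), in 30% Dexolve. Total plasma Cmax and AUC were measured, N = 3.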

[14] = molecular target: Cytochrome P450 2B6 (Homo sapiens, UniProt P20813); experiment: Induction of CYP2B6 in human hepatocytes; format: ADME, cell-based
Procedure, shortened: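 CYP1A2, 2B6 and 3A4 induction measured in human hepatocytes.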

[15] = Tmax in Sprague-Dawley rat at 3 mg/kg, po and measured upto 24 hrs by LC-MS/MS analysis; format: ADME, organism-based; conditions: in vivo; procedure, shortened: as §1
[16] = Genotoxicity in Salmonella typhimurium […] by Ames test; format: toxicity; conditions: salmonella enterica subsp. enterica serovar typhimurium
Procedure, shortened: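 Ames bacterial reverse mutation test in strains TA98 and […], run with and without S9 metabolic activation.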

[17] = Clearance in Beagle dog plasma at 0.5 mg/kg, iv and measured upto 24 hrs by LC-MS/MS analysis; format: ADME, organism-based, Canis lupus familiaris; procedure, shortened: as §2
[18] = molecular target: Amine oxidase [flavin-containing] A (Homo sapiens, UniProt P21397); experiment: Binding affinity to MAO-A (unknown origin)
[19] = AUC in Sprague-Dawley rat at 10 mg/kg, po administered as spray-dried dispersion formulation and measured after 24 hrs by LC-MS/MS analysis; format: ADME, organism-based; parameters: dose 10 mg/kg, time 24 hrs, route po; conditions: in vivo; procedure, shortened: as §4
[20] = Tmax in CD-1 mouse plasma at 3 mg/kg, po and measured upto 24 hrs by LC-MS/MS analysis; format: ADME, organism-based; procedure, shortened: as §1
[21] = Protein binding in cynomolgus monkey plasma assessed as fraction unbound incubated for 4 hrs by equilibrium dialysis based LC/MS/MS analysis; format: ADME, cell-free, Macaca fascicularis
[22] = Cmax in Sprague-Dawley rat at 30 mg/kg, po administered as spray-dried dispersion formulation and measured after 24 hrs by LC-MS/MS analysis; format: ADME, organism-based; parameters: time 24 hrs, dose 30 mg/kg, route po; conditions: in vivo; procedure, shortened: as §4
[23] = Cmax in Sprague-Dawley rat at 3 mg/kg, po administered as spray-dried dispersion formulation and measured after 24 hrs by LC-MS/MS analysis; format: ADME, organism-based; parameters: time 24 hrs, dose 3 mg/kg, route po; conditions: in vivo; procedure, shortened: as §4
[24] = molecular target: Metabotropic glutamate receptor 7 (Rattus norvegicus, UniProt P35400); experiment: Positive allosteric modulator activity at rat mGlu7 in human HEK cells co-expressing […] assessed as increase in by thallium flux preincubated for 2.5 mins followed by gluatamate addition by thallium flux assay; format: cell-based
[25] = Clearance in CD-1 mouse plasma at 1 mg/kg, iv and measured upto 24 hrs by LC-MS/MS analysis; format: ADME, organism-based; procedure, shortened: as §2
[26] = Unbound brain-to-plasma concentration ratio in CD-1 mouse at 1 mg/kg,iv and measured upto 24 hrs by LC-MS/MS analysis; format: ADME, organism-based; conditions: read-out: K(p,uu,brain)
[27] = molecular target: Cytochrome P450 1A2 (Homo sapiens, UniProt P05177); experiment: Inhibition of CYP1A2 in human liver microsomes using […] as substrate preincubated for 15 mins followed by NADPH addition and measured after 8 mins by LC/MS/MS analysis; format: ADME, Microsome
[28] = Brain to plasma permeability coefficient, Kp in CD-1 mouse plasma at 1 mg/kg,iv and measured upto 24 hrs by LC-MS/MS analysis; format: ADME, organism-based
Procedure, shortened: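 Total brain to total plasma partition coefficient (Kp) measured in mouse, SD rat and cynomolgus monkey. The unbound ratio (Kp,uu) was corrected with brain homogenate binding. Values are means of two to three animals.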

[29] = Elimination half life in CD-1 mouse plasma at 1 mg/kg, iv and measured upto 24 hrs by LC-MS/MS analysis; format: ADME, organism-based; conditions: read-out: beta t1/2 (converted); procedure, shortened: as §2
[30] = Cmax in Sprague-Dawley rat at 3 mg/kg, po and measured upto 24 hrs by LC-MS/MS analysis; format: ADME, organism-based; parameters: time < 24 hrs, dose 3 mg/kg, route po; conditions: in vivo; procedure, shortened: as §3
[31] = molecular target: Metabotropic glutamate receptor 5 (Rattus norvegicus, UniProt P31424); experiment: Positive allosteric modulator activity at rat mGlu5 in human HEK cells assessed as increase in calcium flux preincubated for 2.5 mins followed by gluatamate addition by Fluo-4 AM dye based calcium mobilization assay; format: cell-based
[32] = Cmax in CD-1 mouse plasma at 3 mg/kg, po and measured upto 24 hrs by LC-MS/MS analysis; format: ADME, organism-based; parameters: time < 24 hrs, dose 3 mg/kg, route po; procedure, shortened: as §3

Metabotropic glutamate receptor 5, sequence (P31424 whole entry): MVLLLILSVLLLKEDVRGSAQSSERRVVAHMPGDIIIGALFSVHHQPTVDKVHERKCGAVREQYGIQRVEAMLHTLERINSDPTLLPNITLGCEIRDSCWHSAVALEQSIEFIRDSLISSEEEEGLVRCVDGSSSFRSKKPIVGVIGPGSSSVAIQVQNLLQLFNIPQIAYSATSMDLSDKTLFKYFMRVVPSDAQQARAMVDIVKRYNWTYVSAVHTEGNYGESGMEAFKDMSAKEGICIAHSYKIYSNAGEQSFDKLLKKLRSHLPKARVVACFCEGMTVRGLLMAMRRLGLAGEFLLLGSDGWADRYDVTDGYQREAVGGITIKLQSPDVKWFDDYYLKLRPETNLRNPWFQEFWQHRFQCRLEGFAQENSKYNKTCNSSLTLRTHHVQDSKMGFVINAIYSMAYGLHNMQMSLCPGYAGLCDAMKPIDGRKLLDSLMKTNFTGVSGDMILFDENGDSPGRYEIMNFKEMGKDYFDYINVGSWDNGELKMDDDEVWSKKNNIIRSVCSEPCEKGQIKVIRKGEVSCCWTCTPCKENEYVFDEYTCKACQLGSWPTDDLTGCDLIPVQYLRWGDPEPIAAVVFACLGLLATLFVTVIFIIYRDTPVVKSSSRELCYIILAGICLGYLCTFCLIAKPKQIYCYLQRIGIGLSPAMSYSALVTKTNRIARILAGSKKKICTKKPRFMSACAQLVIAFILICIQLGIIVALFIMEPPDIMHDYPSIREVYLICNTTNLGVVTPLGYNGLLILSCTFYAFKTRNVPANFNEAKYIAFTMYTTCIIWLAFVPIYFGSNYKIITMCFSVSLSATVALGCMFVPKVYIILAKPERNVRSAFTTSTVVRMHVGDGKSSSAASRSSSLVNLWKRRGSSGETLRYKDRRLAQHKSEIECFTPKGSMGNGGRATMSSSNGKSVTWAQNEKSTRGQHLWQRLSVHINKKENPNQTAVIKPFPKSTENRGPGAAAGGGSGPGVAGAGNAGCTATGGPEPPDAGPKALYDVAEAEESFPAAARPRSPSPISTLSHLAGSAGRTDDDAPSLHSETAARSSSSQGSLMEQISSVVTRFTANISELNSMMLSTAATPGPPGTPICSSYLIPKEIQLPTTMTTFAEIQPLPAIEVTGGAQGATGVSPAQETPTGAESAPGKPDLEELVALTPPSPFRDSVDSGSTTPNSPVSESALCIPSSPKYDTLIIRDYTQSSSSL
Nuclear receptor subfamily 1 group I member 2, sequence (O75469 whole entry): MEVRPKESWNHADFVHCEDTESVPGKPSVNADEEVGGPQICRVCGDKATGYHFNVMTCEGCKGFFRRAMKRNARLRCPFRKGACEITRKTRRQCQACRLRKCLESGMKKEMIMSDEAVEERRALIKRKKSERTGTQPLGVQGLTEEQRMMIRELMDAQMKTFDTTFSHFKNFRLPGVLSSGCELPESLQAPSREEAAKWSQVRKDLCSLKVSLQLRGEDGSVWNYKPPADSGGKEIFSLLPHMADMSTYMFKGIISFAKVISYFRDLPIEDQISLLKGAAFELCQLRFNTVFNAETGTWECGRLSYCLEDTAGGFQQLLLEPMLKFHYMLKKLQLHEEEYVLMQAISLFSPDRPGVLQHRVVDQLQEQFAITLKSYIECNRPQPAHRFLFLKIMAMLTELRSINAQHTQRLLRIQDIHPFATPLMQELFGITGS
Cytochrome P450 2D6, sequence (P10635 whole entry): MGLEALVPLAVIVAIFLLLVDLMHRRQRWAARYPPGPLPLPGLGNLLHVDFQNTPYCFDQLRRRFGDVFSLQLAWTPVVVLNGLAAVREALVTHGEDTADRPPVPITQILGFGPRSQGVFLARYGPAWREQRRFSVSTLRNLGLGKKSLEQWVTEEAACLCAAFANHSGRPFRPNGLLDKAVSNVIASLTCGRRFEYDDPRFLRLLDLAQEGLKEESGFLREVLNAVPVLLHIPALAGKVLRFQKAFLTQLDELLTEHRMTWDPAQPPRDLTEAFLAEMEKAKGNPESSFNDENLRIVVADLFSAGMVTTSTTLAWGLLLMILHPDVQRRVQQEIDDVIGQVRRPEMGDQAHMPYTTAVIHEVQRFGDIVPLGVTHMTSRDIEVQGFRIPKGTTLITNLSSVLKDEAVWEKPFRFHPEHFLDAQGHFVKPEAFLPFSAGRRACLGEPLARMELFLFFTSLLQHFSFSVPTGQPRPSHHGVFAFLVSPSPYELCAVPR
Cav1.2, sequence (Q13936 whole entry): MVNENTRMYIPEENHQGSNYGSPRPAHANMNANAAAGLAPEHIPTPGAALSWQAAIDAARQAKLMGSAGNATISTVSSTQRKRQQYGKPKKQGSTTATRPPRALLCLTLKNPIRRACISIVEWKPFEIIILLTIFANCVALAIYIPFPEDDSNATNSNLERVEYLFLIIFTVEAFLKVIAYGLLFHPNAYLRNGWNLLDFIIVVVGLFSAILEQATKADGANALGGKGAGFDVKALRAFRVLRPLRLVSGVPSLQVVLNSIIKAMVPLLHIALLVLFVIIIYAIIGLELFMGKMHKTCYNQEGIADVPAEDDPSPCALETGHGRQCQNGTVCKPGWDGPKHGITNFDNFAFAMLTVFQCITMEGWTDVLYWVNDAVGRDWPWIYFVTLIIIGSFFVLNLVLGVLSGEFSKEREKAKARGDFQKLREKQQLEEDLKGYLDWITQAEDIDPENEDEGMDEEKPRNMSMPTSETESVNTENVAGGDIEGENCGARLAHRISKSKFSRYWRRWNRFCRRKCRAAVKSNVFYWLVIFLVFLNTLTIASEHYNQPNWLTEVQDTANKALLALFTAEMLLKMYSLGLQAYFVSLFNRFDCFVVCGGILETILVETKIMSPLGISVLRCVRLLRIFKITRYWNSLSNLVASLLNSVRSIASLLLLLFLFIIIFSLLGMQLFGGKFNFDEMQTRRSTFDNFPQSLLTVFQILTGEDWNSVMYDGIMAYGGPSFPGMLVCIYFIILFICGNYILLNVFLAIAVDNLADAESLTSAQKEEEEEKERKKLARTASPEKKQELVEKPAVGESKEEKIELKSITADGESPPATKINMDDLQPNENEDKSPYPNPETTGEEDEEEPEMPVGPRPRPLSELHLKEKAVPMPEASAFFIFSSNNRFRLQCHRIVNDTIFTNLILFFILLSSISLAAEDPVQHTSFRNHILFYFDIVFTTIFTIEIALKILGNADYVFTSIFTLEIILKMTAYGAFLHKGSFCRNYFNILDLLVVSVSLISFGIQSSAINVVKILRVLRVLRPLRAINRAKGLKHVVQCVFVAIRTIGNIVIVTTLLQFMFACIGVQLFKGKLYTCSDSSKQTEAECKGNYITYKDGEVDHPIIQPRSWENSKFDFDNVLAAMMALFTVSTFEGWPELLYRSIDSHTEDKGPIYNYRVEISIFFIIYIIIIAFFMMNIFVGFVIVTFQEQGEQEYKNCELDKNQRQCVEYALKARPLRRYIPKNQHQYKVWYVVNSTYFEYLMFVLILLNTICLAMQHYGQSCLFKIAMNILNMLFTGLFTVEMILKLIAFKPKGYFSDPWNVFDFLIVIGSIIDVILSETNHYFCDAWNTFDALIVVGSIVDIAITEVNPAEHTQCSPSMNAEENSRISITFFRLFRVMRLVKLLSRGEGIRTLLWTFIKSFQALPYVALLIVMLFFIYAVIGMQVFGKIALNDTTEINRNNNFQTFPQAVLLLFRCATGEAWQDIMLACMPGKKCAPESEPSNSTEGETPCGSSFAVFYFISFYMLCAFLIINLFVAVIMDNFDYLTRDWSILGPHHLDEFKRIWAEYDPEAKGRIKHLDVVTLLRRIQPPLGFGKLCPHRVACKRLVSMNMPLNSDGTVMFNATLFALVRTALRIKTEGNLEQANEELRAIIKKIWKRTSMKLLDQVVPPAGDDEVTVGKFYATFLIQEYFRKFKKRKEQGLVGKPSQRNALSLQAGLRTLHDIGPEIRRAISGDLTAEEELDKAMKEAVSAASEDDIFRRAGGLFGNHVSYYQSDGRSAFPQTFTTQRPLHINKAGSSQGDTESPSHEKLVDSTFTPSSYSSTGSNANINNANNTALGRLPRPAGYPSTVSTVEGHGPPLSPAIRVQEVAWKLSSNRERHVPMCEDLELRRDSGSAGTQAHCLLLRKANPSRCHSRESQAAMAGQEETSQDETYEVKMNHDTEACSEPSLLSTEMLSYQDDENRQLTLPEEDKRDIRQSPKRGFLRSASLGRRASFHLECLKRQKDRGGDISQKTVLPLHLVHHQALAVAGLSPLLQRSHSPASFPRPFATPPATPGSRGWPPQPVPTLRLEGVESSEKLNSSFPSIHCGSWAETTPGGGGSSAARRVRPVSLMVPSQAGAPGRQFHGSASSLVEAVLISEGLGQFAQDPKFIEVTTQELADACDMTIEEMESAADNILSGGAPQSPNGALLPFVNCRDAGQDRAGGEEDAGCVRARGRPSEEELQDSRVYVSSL
Cytochrome P450 1A2, sequence (P05177 whole entry): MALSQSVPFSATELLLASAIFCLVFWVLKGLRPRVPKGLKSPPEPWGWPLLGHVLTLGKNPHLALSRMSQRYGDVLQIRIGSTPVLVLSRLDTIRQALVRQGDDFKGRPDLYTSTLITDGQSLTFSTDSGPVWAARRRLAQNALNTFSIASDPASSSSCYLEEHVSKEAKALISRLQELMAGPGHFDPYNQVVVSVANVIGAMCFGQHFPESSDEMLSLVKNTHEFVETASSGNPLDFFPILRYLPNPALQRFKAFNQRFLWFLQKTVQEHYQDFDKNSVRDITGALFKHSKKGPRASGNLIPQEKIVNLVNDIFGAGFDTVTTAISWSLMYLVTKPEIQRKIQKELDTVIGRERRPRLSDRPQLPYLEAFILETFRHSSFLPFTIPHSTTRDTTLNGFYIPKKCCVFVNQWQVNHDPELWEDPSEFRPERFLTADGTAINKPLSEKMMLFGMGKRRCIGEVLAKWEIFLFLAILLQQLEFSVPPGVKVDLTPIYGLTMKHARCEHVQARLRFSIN

FC(F)(F)c1nccc2cc(Nc3n[nH]c4ncccc34)ccc12
inhibition at 10 µM [1]: < 50%
Vd [2]: 3 L/kg
half-life [3]: 177 min
IC50 [4]: > 30 µM
Cmax [5]: 490 nM
Activity [6]: Not Active
IC50 [7]: > 30 µM
bioavailability [8]: 37.5%
Vd [9]: 3.2 L/kg
AUC(0-inf) [10]: 1.82 µM·h
Activity [11]: Not Active
IC50 [12]: > 30 µM
Cmax [13]: 2050 nM
Activity [14]: Not Active
Tmax [15]: 2 h
Activity [16]: Non-Toxic
clearance [17]: 31.6 mL/min/kg
EC50 [18]: > 30 µM
AUC at 24 h [19]: 23.7 µM·h
Tmax [20]: 25.2 min
fraction unbound at 4 h [21]: 0.016
Cmax [22]: 6.05 µM
Cmax [23]: 630 nM
EC50 [24]: > 10 µM
clearance [25]: 78.3 mL/min/kg
Kp uu at 24 h [26]: 0.16
IC50 [27]: 1500 nM
Kp at 24 h [28]: 0.78
half-life [29]: 179 min
Cmax [30]: 1440 nM
EC50 [31]: > 10 µM
Cmax [32]: 1100 nM
